Results reported in PubChem BioAssay.
Calls of active or inactive are those of the source. Cut-off read from the data, not from the text of the source, unless noted: active = inhibition above about 30%; inactive = the rest.

What was measured:
[1] = Her2 expression decrease, cell viability multiplex – SKBR3 breast tumor cells, AlphaScreen, ATP viability, primary screen (AID 461;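 active = Her2 level under about 52% in both replicate screens, with viability over 70% of control, limit read from the data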;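 for Her2 level: lower value means less Her2 protein in the cells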;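 for viability: percent of carrier control wells set as 100% viability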); conditions: SKBR3 Her2 protein level, 18-24 h, measured here: SKBR3 viability, ATP luminescence, at 10 µM
[2] = biological target: Receptor tyrosine-protein kinase erbB-2 (Homo sapiens) (UniProt P04626); test: as above; conditions: 18-24 h, at 10 µM, stronger effect = lower value
Sequence of Receptor tyrosine-protein kinase erbB-2 (Homo sapiens) (P04626 whole entry, looked up): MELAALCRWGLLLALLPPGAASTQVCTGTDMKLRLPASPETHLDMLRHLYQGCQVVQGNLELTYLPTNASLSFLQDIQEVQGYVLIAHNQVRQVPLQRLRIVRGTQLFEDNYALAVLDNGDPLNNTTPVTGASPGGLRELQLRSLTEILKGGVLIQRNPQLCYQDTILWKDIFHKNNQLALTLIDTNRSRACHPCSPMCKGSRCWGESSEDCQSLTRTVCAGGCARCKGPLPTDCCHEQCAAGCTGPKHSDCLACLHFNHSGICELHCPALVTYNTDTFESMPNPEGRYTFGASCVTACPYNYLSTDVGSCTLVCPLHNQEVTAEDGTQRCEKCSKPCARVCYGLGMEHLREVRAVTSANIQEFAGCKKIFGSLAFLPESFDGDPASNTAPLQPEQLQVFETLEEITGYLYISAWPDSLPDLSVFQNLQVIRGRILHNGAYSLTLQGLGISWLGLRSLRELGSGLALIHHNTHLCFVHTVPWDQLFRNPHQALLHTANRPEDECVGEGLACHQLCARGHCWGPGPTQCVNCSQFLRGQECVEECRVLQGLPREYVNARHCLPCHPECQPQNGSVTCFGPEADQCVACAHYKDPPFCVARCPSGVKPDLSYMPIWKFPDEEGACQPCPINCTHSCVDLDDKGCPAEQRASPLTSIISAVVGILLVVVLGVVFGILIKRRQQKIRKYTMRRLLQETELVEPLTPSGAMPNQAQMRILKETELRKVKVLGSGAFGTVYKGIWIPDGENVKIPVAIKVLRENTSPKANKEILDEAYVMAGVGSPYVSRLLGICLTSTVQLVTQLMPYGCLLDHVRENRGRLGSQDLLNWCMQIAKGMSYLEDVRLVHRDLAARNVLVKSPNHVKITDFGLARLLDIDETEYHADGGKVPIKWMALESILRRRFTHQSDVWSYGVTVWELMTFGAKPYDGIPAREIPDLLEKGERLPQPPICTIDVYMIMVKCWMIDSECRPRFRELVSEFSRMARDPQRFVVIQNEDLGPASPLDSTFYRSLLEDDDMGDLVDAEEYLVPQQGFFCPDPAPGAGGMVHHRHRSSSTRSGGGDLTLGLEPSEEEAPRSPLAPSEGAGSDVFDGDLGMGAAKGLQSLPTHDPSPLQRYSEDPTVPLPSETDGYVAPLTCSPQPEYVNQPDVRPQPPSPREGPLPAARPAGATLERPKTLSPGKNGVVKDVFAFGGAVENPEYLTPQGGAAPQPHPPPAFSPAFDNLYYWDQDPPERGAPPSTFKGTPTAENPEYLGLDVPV

[3] = reduced viability of SK-BR-3 breast cancer cells – cell-based, 24 h, human, pilot screen (AID 572;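 active = viability at or below 10% of carrier control in both of two separate runs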;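 note: compound exposure lasted between 18 and 24 h rather than exactly 24 h; 100% = carrier-treated control wells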); conditions: SK-BR-3 viability, CellTiter-Glo luminescence, at 10 µM, stronger effect = lower value
[4] = HUVEC growth inhibition – cell-based, human, primary screen (AID 575;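 active = viability at or below 30% in both replicate assays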;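 note: 100% = median of untreated cell wells with 0.1% DMSO on each plate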); conditions: HUVEC proliferation, CellTiter-Glo luminescence, 72 h; at 10 µM; stronger effect = lower value
Outline: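 Material: primary human umbilical vein endothelial cells / Schedule: 72 h exposure, 37 °C, 5% CO2, 30 min RT equilibration / Signal: ATP-based CellTiter-Glo luminescent read / Read-out basis: percent of median DMSO-control luminescence / Control set: 32 DMSO-only cell-control wells (high), 32 MePR drug-control wells (low) per plate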

[5] = H69AR cell proliferation blockers – human, duplicate replicates, primary screen (AID 580;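 active = viability at or under a set limit in both replicates, limit being median viability minus 3 SD, cut at about 48% in these data, passing the limit was not always enough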;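 note: 100% = mean luminescence of untreated wells and 0% = no signal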); conditions: H69AR lung tumor cells viability, ATP luminescence, 72 h; at 10 µM; stronger effect = lower value
[6] = MRP1 drug-resistance reversers in H69AR cells – cell-based, doxorubicin co-treatment, pilot screen (AID 601;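 active = viability loss from added drug above about 55%, and viability with drug at most 40%, in both replicates, limit read from the data, passing the limit was not always enough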); conditions: CellTiter-Glo, 72 h, at 10 µM; for differential viability (reversal): stronger effect = higher value
[7] = yeast transport mutant growth inhibition pilot in 384-well plates, post-Golgi transport modulator project (AID 636; in the data active = inhibition above about 31%); conditions: absorbance 615 nm, about 18 h, stronger effect = higher value
[8] = growth suppression of yeast trafficking mutant, preliminary HTS, modulators of trafficking downstream of Golgi apparatus project, 1536-format plate, OD 615 nm (AID 637); conditions: yeast transport mutant growth, absorbance 615 nm, 18 h; stronger effect = higher value
[9] = H69AR cells + 2 uM doxorubicin, measured here: viability with 2 uM doxorubicin, stronger effect = lower value
[10] = H69AR cells, compound alone cytotoxicity

| SMILES | viability [1] | Her2 level [2] | viability [3] | viability [4] | viability [5] | differential viability (reversal) ([6]; H69AR cells + 2 uM doxorubicin) | viability [6, 9] | viability [6, 10] | inhibition [7] | inhibition [8] |
| --- | --- | --- | --- | --- | --- | --- | --- | --- | --- | --- |
| Cc1noc(C)c1S(=O)(=O)N1CCCC(C(=O)NCCc2ccc(Cl)cc2)C1 (stereo not given) | 89% | 82% (inactive) | 89% (inactive) | 98.1% (inactive) | 97.1% (inactive) | 5.35% (inactive) | 91.7% | 97.1% | -5.34% (inactive) | 4.76% (inactive) |
| COc1ccc(C2/C(=C(/O)c3ccccc3)C(=O)C(=O)N2C)cc1 (stereo not given) | 102% | 83.5% (inactive) | 102% (inactive) | 107% (inactive) | 101% (inactive) | 3% (inactive) | 98.1% | 101% | -7.84% (inactive) | 1.97% (inactive) |
| CC(=O)c1cccc(S(=O)(=O)NCC(c2ccco2)N2CCCCC2)c1 (stereo not given) | 101% | 80% (inactive) | 101% (inactive) | 96% (inactive) | 99.4% (inactive) | 11.9% (inactive) | 87.5% | 99.4% | -0.91% (inactive) | -7.3% (inactive) |
| COc1ccc(OC)c(S(=O)(=O)Nc2ccccc2C(=O)O)c1 | 109% | 100% (inactive) | 109% (inactive) | 98.3% (inactive) | 99% (inactive) | 11.8% (inactive) | 87.2% | 99% | -4.4% (inactive) | 0.16% (inactive) |
| O=C(CN1CCC(n2nnc3cc(F)ccc32)CC1)Nc1ccc2c(c1)CCC2 | 93% | 104% (inactive) | 93% (inactive) | 79.5% (inactive) | 86.3% (inactive) | -5.55% (inactive) | 91.8% | 86.3% | -4.59% (inactive) | -3.5% (inactive) |
| O=C1CN(Cc2ccccc2)C(=NCc2ccco2)S1 | 97% | 74% (inactive) | 97% (inactive) | 97.7% (inactive) | 86.7% (inactive) | 4.9% (inactive) | 81.8% | 86.7% | -6.49% (inactive) | 2.95% (inactive) |
| CC(C)OC(=O)CSc1nnc(-c2ccco2)n1N | 99.5% | 112% (inactive) | 99.5% (inactive) | 90.4% (inactive) | 107% (inactive) | 14% (inactive) | 93.2% | 107% | -5% (inactive) | -5.33% (inactive) |
| CCn1c(NCc2ccc(N(C)C)cc2)nc2ccccc21 | 84.5% | 87.5% (inactive) | 84.5% (inactive) | 101% (inactive) | 97.9% (inactive) | 11.2% (inactive) | 86.7% | 97.9% | -2.03% (inactive) | -1.5% (inactive) |
| CC(=Nc1ccc(C)c(C)c1)C1=C(O)CCC1=O | 102% | 88.5% (inactive) | 102% (inactive) | 95.1% (inactive) | 94.7% (inactive) | 12% (inactive) | 82.8% | 94.7% | -3.73% (inactive) | -2.46% (inactive) |
| CCOC(=O)/C(C#N)=C1\Nc2ccccc2N=C1N(CC(C)C)CC(C)C | 80% | 104% (inactive) | 80% (inactive) | 86.2% (inactive) | 84.2% (inactive) | -5.4% (inactive) | 89.6% | 84.2% | -4.13% (inactive) | -2.79% (inactive) |
| CCN(C(=O)c1cc(Cl)ccc1OC)C1CCCCC1 | 86.5% | 104% (inactive) | 86.5% (inactive) | 101% (inactive) | 83.8% (inactive) | -10.6% (inactive) | 94.4% | 83.8% | -2.86% (inactive) | -2.5% (inactive) |
| COc1ccc(NC(=O)C(C)Oc2ccc(/C(C)=N\O)cc2)cc1 (stereo not given) | 122% | 92% (inactive) | 122% (inactive) | 91.9% (inactive) | 90.4% (inactive) | 7.12% (inactive) | 83.3% | 90.4% | -7.33% (inactive) | -0.32% (inactive) |
| O=C(c1ccc2ccccc2n1)N1CCN(c2ccccc2)CC1 | 88.5% | 86% (inactive) | 88.5% (inactive) | 100% (inactive) | 112% (inactive) | 13.8% (inactive) | 98.6% | 112% | -4.19% (inactive) | -3.61% (inactive) |
| S=c1[nH]nc(-c2ccco2)n1-c1cccc2ccccc12 | 102% | 98.5% (inactive) | 102% (inactive) | 78.5% (inactive) | 96.9% (inactive) | 3.69% (inactive) | 93.2% | 96.9% | -0.54% (inactive) | 14.6% (inactive) |
| N#C/C(C(=O)N1CCOCC1)=C1/SC(Cc2ccccc2)C(=O)N1c1ccccc1 (stereo not given) | 92% | 90.5% (inactive) | 92% (inactive) | 99.4% (inactive) | 98.4% (inactive) | -3.21% (inactive) | 102% | 98.4% | -3.55% (inactive) | -4.91% (inactive) |
| CC(C)Cn1c(CN(Cc2ccccc2)Cc2ccccc2)nc2c1c(=O)n(C)c(=O)n2C | 85.5% | 86.5% (inactive) | 85.5% (inactive) | 54.8% (inactive) | 90.1% (inactive) | 1.2% (inactive) | 88.9% | 90.1% | -1.47% (inactive) | 3.93% (inactive) |
| C#CCSc1nnc(-c2ccccc2)c(=O)[nH]1 | 92.5% | 91% (inactive) | 92.5% (inactive) | 89.4% (inactive) | 94.7% (inactive) | 3.12% (inactive) | 91.5% | 94.7% | -3.92% (inactive) | -5.9% (inactive) |
| O=C(COC(=O)C1CCN(S(=O)(=O)c2cccs2)CC1)c1cc2ccccc2o1 | 104% | 83% (inactive) | 104% (inactive) | 91.9% (inactive) | 96.2% (inactive) | 2.38% (inactive) | 93.8% | 96.2% | -2.19% (inactive) | -0.63% (inactive) |
| COC(=O)Cc1c(C)nc2nc(-c3ccco3)[nH]n2c1=O | 110% | 93% (inactive) | 110% (inactive) | 93.6% (inactive) | 98.7% (inactive) | 8.05% (inactive) | 90.6% | 98.7% | -2.76% (inactive) | -3.65% (inactive) |
| Cc1cc(C(=O)N2CCN(c3ncccn3)CC2)cs1 | 90% | 94.5% (inactive) | 90% (inactive) | 104% (inactive) | 102% (inactive) | 11.2% (inactive) | 90.8% | 102% | -5.87% (inactive) | -1.15% (inactive) |
| Cc1ccc(Br)cc1S(=O)(=O)N1CCN(c2ccccc2)CC1 | 93.5% | 116% (inactive) | 93.5% (inactive) | 76.2% (inactive) | 79.4% (inactive) | -5.03% (inactive) | 84.5% | 79.4% | 1.17% (inactive) | -8.5% (inactive) |
| O=c1[nH]c(/C(=N\O)c2ccccc2)no1 | 93.5% | 82% (inactive) | 93.5% (inactive) | 83.2% (inactive) | 73.2% (inactive) | 32.5% (inactive) | 40.7% | 73.2% | -0.39% (inactive) | 5.74% (inactive) |
| Cc1cc(NC(=O)CCCN2C(=O)c3cccnc3C2=O)no1 | 92% | 95.5% (inactive) | 92% (inactive) | 94.3% (inactive) | 107% (inactive) | 5.19% (inactive) | 102% | 107% | -2.84% (inactive) | -1.64% (inactive) |
| CC(=O)N1CCc2cc(Br)cc(S(=O)(=O)NCCCN3CCCC(C)C3)c21 (stereo not given) | 83% | 93% (inactive) | 83% (inactive) | 89.9% (inactive) | 91.8% (inactive) | 0.035% (inactive) | 91.7% | 91.8% | -2.57% (inactive) | -3.93% (inactive) |
| CCOC(=O)N1CCN(S(=O)(=O)c2ccc(Br)s2)CC1 | 103% | 112% (inactive) | 103% (inactive) | 100% (inactive) | 94.4% (inactive) | 7.92% (inactive) | 86.5% | 94.4% | -3.03% (inactive) | 2.95% (inactive) |
| COc1ccc(N2CCN(C(c3cccs3)c3nnnn3C3CCCC3)CC2)cc1 (stereo not given) | 90.5% | 95% (inactive) | 90.5% (inactive) | 69.3% (inactive) | 70% (inactive) | -17.6% (inactive) | 87.5% | 70% | -3.25% (inactive) | -5.87% (inactive) |
| O=C(Nc1cccc(Cl)c1)N1CCN(c2ncccn2)CC1 | 100% | 94.5% (inactive) | 100% (inactive) | 124% (inactive) | 104% (inactive) | 17.4% (inactive) | 86.7% | 104% | 0.27% (inactive) | -6.51% (inactive) |
| COc1cc(S(=O)(=O)n2nnc3ccccc32)c(OC)cc1Cl | 96% | 81.5% (inactive) | 96% (inactive) | 77% (inactive) | 84.9% (inactive) | -3.02% (inactive) | 87.9% | 84.9% | -2.8% (inactive) | 41.8% (active) |
